Measured values taken from ChEMBL document CHEMBL3526063, “Metabolism and pharmacokinetics of JM6 in mice: JM6 is not a prodrug for Ro-61-8048” (Drug Metab Dispos, 2012).
Each block holds one compound with its values, some of them ahead of it.

How the values were obtained:
[1] = Cmax in mouse at 25 mg/kg, po; format: ADME, organism-based; design: dose 25 mg/kg, route oral; conditions: in vivo
Mus musculus [2] = test: AUC(infinity) in C57BL/6N mouse at 10 mg/kg, po administered via gavage containing <0.4% Ro-61-8048 by LC-MS/MS analysis; format: ADME, organism-based, Plasma; design: time infinity, dose 10 mg/kg, route oral; conditions: in vivo
In short: (§1)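 Male C57BL/6N mice were dosed by oral gavage at 10 mL/kg with a fine suspension in 10% hydroxypropyl-β-cyclodextrin in 50 mM phosphate buffer, pH 7. Plasma was taken at non-serial time points (n=3 per time point), extracted with 0.1% formic acid in acetonitrile containing diclofenac as internal standard, and quantified by UPLC-MS/MS. Composite non-compartmental parameters came from mean concentrations; AUClast by linear trapezoid, kel from at least three terminal points.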

[3] = Metabolic stability in mouse blood assessed as half life at 5 uM by LC-MS/MS analysis; format: ADME, tissue-based
Liver = test: Metabolic stability in mouse liver microsomes assessed as intrinsic clearance at 1 uM after 5 to 40 mins by LC-MS/MS analysis
[4] = Cmax in mouse at 10 mg/kg, po; format: ADME, organism-based; design: dose 10 mg/kg, route oral; conditions: in vivo
Mus musculus [5] = test: Tmax in C57BL/6N mouse at 10 mg/kg, po administered via gavage containing <0.4% Ro-61-8048 by LC-MS/MS analysis; format: ADME, organism-based; design: dose 10 mg/kg, route oral; conditions: in vivo
In short: (§2)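 Male C57BL/6N mice dosed by oral gavage (10 mL/kg) as fine suspensions in 10% hydroxypropyl-β-cyclodextrin in 50 mM phosphate buffer pH 7; dose formulations verified by LC-MS/MS. Plasma analysed by LC-MS/MS; composite non-compartmental parameters from mean concentrations (n=3 per time point), C0 set to zero. %F = dose-normalised po AUCinf over dose-normalised iv AUCinf, only within linear range.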

[6] = Oral bioavailability in C57BL/6N mouse treated with JM6 (containing <0.4% Ro-61-8048) at 9 mg/kg and Ro-61-8048 at 1 mg/kg drugs administered via gavage by LC-MS/MS analysis; format: ADME, organism-based; conditions: in vivo; in short: as §2
[7] = Mean residence time in C57BL/6N mouse at 5 mg/kg, iv administered as single dose containing <0.4% Ro-61-8048 by LC-MS/MS analysis; format: ADME, organism-based; design: dose 5 mg/kg, route intravenous; conditions: in vivo
In short: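 Male C57BL/6N mice given 5 mg/kg iv bolus (1 mg/mL, DMSO:PEG400:water 10:50:40, filtered); dosed material carried Ro-61-8048 as impurity, which was also quantified in plasma. LC-MS/MS after acetonitrile/formic acid extraction; composite non-compartmental analysis of mean concentrations (n=3 per time point), C0 back-extrapolated, kel from ≥3 terminal points.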

Mus musculus [8] = test: Half life in C57BL/6N mouse at 10 mg/kg, po administered via gavage containing <0.4% Ro-61-8048 by LC-MS/MS analysis; format: ADME, organism-based; design: dose 10 mg/kg, route oral; conditions: in vivo; in short: as §1
[9] = Half life in C57BL/6N mouse at 5 mg/kg, iv administered as single dose by LC-MS/MS analysis; format: ADME, organism-based; design: dose 5 mg/kg, route intravenous; conditions: in vivo
In short: (§3)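 Single intravenous bolus of 5 mg/kg to male C57BL/6N mice, given as a filtered 1 mg/mL solution in DMSO:PEG400:water 10:50:40 (v/v). Plasma was extracted in acidified acetonitrile with diclofenac as internal standard and analysed by UPLC-MS/MS. Non-compartmental analysis used mean concentrations (n=3 per time point), with C0 back-extrapolated from the first two samples. AUCinf = AUClast + Ct/kel.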

[10] = target: Kynurenine 3-monooxygenase (Homo sapiens, UniProt O15229); test: Inhibition of human KMO assessed as 3-hydroxykynurenine formation preincubated for 5 mins using 100 uM kynurenine as substrate by LC-MS/MS analysis in presence of 3 mg/ml plasma protein
Kynurenine 3-monooxygenase (Homo sapiens, UniProt O15229), sequence (O15229 whole entry): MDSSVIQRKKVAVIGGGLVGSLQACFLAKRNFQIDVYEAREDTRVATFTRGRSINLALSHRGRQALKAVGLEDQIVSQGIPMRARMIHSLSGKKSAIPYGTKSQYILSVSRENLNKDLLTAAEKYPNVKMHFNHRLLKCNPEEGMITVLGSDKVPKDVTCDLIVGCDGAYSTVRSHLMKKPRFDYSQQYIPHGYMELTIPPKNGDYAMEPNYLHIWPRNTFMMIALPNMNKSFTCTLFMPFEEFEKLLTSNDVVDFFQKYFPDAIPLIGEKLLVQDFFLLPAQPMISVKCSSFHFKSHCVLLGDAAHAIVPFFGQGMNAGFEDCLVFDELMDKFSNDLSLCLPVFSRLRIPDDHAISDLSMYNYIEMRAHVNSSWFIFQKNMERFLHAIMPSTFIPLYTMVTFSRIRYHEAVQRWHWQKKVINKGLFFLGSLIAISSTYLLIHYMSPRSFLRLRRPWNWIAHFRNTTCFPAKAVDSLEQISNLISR
In short: (§4)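 Liver mitochondrial KMO (mouse C57 BL/6J or human), 0.3 mg protein/mL in 100 mM potassium phosphate pH 7.4, 200 µM NADPH, NADPH-regenerating system, plus 3 mg/mL plasma protein. Compound pre-incubated 5 min at 25°C; 100 µM kynurenine started reaction for 40 min (mouse) or 60 min (human); TCA stop; 3-hydroxykynurenine by LC-MS/MS. IC50 from 8-point 3-fold series, triplicates, n≥2.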

[11] = Plasma protein binding in mouse at 5 and 20 uM for 6 hrs by LC-MS/MS analysis; format: ADME, cell-free; conditions: read-out: PPB
In short: (§5)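 Equilibrium dialysis: plasma fortified in triplicate (5 and 20 µM rat and mouse; 10 µM human) on donor side, PBS on receiver side; 37°C, 200 rpm, 6 h; both sides by LC-MS/MS.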

[12] = Metabolic stability in mouse liver microsomes assessed as intrinsic clearance at 5 uM after 5 to 40 mins by LC-MS/MS analysis; format: ADME; conditions: read-out: CLH
[13] = Tmax in C57BL/6N mouse at 0.05 mg/kg, po administered via gavage by LC-MS/MS analysis; format: ADME, organism-based; design: dose 0.05 mg/kg, route oral; conditions: in vivo; in short: as §2
[14] = Plasma clearance in C57BL/6N mouse at 5 mg/kg, iv administered as single dose by LC-MS/MS analysis; format: ADME, organism-based; design: dose 5 mg/kg, route intravenous
In short: (§6)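 Male C57BL/6N mice given 5 mg/kg iv bolus as 1 mg/mL filtered solution in DMSO:PEG400:water 10:50:40. Plasma extracted with acidified acetonitrile (diclofenac IS), analysed by LC-MS/MS. Composite non-compartmental parameters from mean concentrations (n=3 per time point); C0 back-extrapolated from first two points; kel from at least last three concentrations.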

[15] = AUC(infinity) in C57BL/6N mouse at 0.05 mg/kg, po administered via gavage by LC-MS/MS analysis; format: ADME, organism-based; design: time infinity, dose 0.05 mg/kg, route oral; conditions: plasma; in short: as §1
[16] = Half life in C57BL/6N mouse at 0.05 mg/kg, po administered via gavage by LC-MS/MS analysis; format: ADME, organism-based; design: dose 0.05 mg/kg, route oral; conditions: in vivo; in short: as §1
[17] = Mean residence time in C57BL/6N mouse at 5 mg/kg, iv administered as single dose by LC-MS/MS analysis; format: ADME, organism-based; design: dose 5 mg/kg, route intravenous; conditions: in vivo; in short: as §6
[18] = Plasma protein binding in rat at 5 and 20 uM for 6 hrs by LC-MS/MS analysis; format: ADME, cell-free; conditions: read-out: PPB; in short: as §5
[19] = target: Kynurenine 3-monooxygenase (Mus musculus, UniProt Q91WN4); test: Inhibition of C57BL/6J mouse KMO assessed as 3-hydroxykynurenine formation preincubated for 5 mins using 100 uM kynurenine as substrate by LC-MS/MS analysis in presence of 3 mg/ml plasma protein; in short: as §4
Kynurenine 3-monooxygenase (Mus musculus, UniProt Q91WN4), sequence (Q91WN4 whole entry): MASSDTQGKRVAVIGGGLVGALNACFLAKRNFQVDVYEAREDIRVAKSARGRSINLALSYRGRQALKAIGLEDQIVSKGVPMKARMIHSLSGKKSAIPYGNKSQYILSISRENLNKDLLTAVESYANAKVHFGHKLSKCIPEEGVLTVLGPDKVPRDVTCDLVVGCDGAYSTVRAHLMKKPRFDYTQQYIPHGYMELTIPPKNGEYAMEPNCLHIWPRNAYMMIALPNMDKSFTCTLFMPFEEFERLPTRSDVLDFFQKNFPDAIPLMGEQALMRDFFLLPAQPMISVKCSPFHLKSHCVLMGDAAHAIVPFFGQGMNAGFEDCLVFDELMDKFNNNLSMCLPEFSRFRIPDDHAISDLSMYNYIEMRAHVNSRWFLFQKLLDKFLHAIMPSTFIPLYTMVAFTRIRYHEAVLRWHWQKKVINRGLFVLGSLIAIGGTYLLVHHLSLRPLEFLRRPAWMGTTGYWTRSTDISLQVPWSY

Mus musculus [20] = test: Dose normalised AUC in C57BL/6N mouse at 5 mg/kg, iv administered as single dose by LC-MS/MS analysis; format: ADME, organism-based; design: dose 5 mg/kg, route intravenous; conditions: in vivo; in short: as §3

Cmax [1]: 3400 nM
AUC (Mus musculus [2]): 1.1 µM·h
half-life at 5 µM [3]: > 2.5 h
CLH (Liver): 220 µL/min/mg
Cmax [4]: 1100 nM
Tmax (Mus musculus [5]): 0.5 h
bioavailability [6]: 7.8%
MRT [7]: 0.2 h
t1/2 (Mus musculus [8]): 1.1 h
Compound: COc1ccc(S(=O)(=O)Nc2nc(-c3cccc([N+](=O)[O-])c3)c(CN3CCCCC3)s2)cc1OC

half-life [9]: 6.5 h
IC50 [10]: > 30 µM
fraction unbound at 6 h [11]: < 0.01
microsomal CLint at 5 µM [12]: < 29 µL/min/mg
Tmax [13]: 0.5 h
clearance [14]: 0.3 mL/min/kg
AUC(0-inf) [15]: 4.5 µM·h
half-life [16]: 5.2 h
MRT [17]: 8.3 h
fraction unbound at 6 h [18]: < 0.01
IC50 [19]: ≥ 12 µM
AUC/dose (Mus musculus [20]): 130000 nM·kg·h/mg
Compound: COc1ccc(S(=O)(=O)Nc2nc(-c3cccc([N+](=O)[O-])c3)cs2)cc1OC
